Experimental data of several laboratories.
Lines come from different studies, so protocols differ.
Read-out: cell growth or viability

SMILES	cell line	test	setting	quantity	result
COc1cccc2c1C(=O)c1c(O)c3c(c(O)c1C2=O)C[C@@](O)(C(=O)CO)C[C@@H]3O[C@H]1C[C@H](N)[C@H](O)[C@H](C)O1	MX1	–	96 h	IC50	22.5 nM
CO[C@H]1[C@H](O[C@H]([C@H]2O[C@@H](n3ccc(=O)[nH]c3=O)[C@H](O)[C@@H]2O)[C@H](NCCCNC(=O)[C@@H](NC(=O)[C@@H](NC(=O)N[C@H](C(=O)O)C(C)C)[C@@H]2CCN=C(N)N2)[C@@H](OC(=O)CCCCCCCCCCCCN(O)C(=N)N)C(C)C)C(=O)O)O[C@H](CN)[C@H]1O	MDA-MB-453	WST-1	–	IC50	880 nM
C[C@H](Nc1ccc2c(c1)OCCn1cc(N3C(=O)OC[C@H]3C(F)F)nc1-2)C(N)=O	MDA-MB-453	ATP luminescence	5 days	EC50	45.7 nM
COC(=O)[C@H]1[C@@H](O)[C@@]2(O)c3c(OC)cc(O[C@@H]4O[C@@H]([C@H](O)CO)CO[C@H]4OC)cc3O[C@@]2(c2ccc(OC)cc2)[C@@H]1c1ccccc1	HK-1	MTS	72 h	IC50	5 nM
CN1CCC(NC2CCc3[nH]c4c(C(N)=O)ccc(-c5ccccc5Cl)c4c3C2)CC1 (stereo not shown)	MX1	–	96 h	IC50	19.5 nM
Nc1ccn([C@@H]2O[C@H](CO)[C@@H](O)C2(F)F)c(=O)n1	HCCC9810	CCK-8	–	IC50	2030 nM
CCCCCCCCCCCCCCCCCCOc1cccc(CC(=O)OCC[N+](CC)(CC)CC)c1	NCI-H460	SRB	10 µM	inhibition	33%
Cc1nc(Nc2ncc(C(=O)Nc3c(C)cccc3Cl)s2)cc(N2CC[C@H](O)C2)n1	RS4-11	ATP luminescence	10 µM, 72 h	inhibition	46%
CO[C@H]1[C@H](O[C@H]([C@H]2O[C@@H](n3ccc(=O)[nH]c3=O)[C@H](O)[C@@H]2O)[C@H](NCCCNC(=O)[C@@H](NC(=O)[C@@H](NC(=O)N[C@H](C(=O)O)C(C)C)[C@@H]2CCN=C(N)N2)[C@@H](O)C(C)C)C(=O)O)O[C@H](CN)[C@H]1O	MDA-MB-453	WST-1	–	IC50	> 35000 nM
COc1cc([C@@H]2c3cc4c(cc3[C@@H](O[C@@H]3O[C@@H]5CO[C@@H](C)O[C@H]5[C@H](O)[C@H]3O)[C@H]3COC(=O)[C@H]23)OCO4)cc(OC)c1O	SNU-638	SRB	72 h	IC50	590 nM
Cc1sc2c(c1C)C(c1ccc(Cl)cc1)=N[C@@H](CC(=O)NCCCCNC(=O)COc1cccc3c1C(=O)N(C1CCC(=O)NC1=O)C3=O)c1nnc(C)n1-2 (stereo partly shown)	MDA-MB-453	CCK-8	72 h	IC50	2720 nM
Cc1cnc(CNC(=O)c2c(=O)c3ccc(N4CCCN(C)CC4)nc3n3c2sc2ccccc23)cn1	HK-1	MTS	72 h	IC50	1000 nM
N/C(=N\O)c1ccc(-c2cc(CNc3cccc4cccnc34)on2)cc1	NCI-H460	MTS	72 h	IC50	95100 nM
